Assay results reported in ChEMBL document CHEMBL1148192, “Nagelamides A-H, new dimeric bromopyrrole alkaloids from marine sponge Agelas species” (J Nat Prod, 2004).
≈ marks a conversion by molar mass, not a printed value.

Experiments:
[1] = tested on: Micrococcus luteus; assay: Antimicrobial activity against Micrococcus luteus; assay type: functional
Summary of the method: (§1)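 Microbroth dilution method in BHI medium.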

[2] = tested on: Bacillus subtilis; assay: Antimicrobial activity against Bacillus subtilis; assay type: functional; summary of the method: as §1
[3] = tested on: Escherichia coli; assay: Antimicrobial activity against Escherichia coli; assay type: functional; summary of the method: as §1
[4] = Inhibition of protein phosphatase 2A in african green monkey COS7 cells; assay type: cell-based, Chlorocebus aethiops; conditions: cos-7
Summary of the method: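 PP2A activity was measured in COS-7 cell extract. Cells were lysed at 4 °C in hypotonic Tris-HCl pH 7.5 buffer with DTT, EGTA and protease inhibitors, then centrifuged at 20000g. Extract at 5 μg/mL protein was preincubated with compound for 10 min at 30 °C. Activity was taken as the okadaic acid (1 nM)-sensitive portion, run in triplicate and reported as the mean.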

| Compound | MIC [1] [µg/mL] | MIC [2] [µg/mL] | MIC [3] [µg/mL] | IC50 [4] [µM] |
| --- | --- | --- | --- | --- |
| Nc1nc([C@H](CCNC(=O)c2cc(Br)c(Br)[nH]2)c2[nH]c(N)nc2CCCNC(=O)c2cc(Br)c(Br)[nH]2)c[nH]1 [NAGELAMIDE D] | 4.17 (≈ 5.35 µM) | 33.3 (≈ 42.7 µM) | 33.3 (≈ 42.7 µM) | – |
| NC1=N/C(=N\CCS(=O)(=O)O)C(/C=C/CNC(=O)c2cc(Br)c(Br)[nH]2)(c2[nH]c(N)nc2/C=C/CNC(=O)c2cc(Br)c(Br)[nH]2)N1 (stereo unspecified) [NAGELAMIDE H] | 16.7 (≈ 18.6 µM) | 33.3 (≈ 37 µM) | > 33.3 | 46 |
| Nc1nc([C@@H](c2[nH]c(N)nc2/C=C/CNC(=O)c2cc(Br)c(Br)[nH]2)[C@H](O)CNC(=O)c2cc(Br)c(Br)[nH]2)c[nH]1 [NAGELAMIDE B] | 4.17 (≈ 5.25 µM) | 33.3 (≈ 41.9 µM) | 33.3 (≈ 41.9 µM) | > 50 |
| Nc1nc([C@H]2c3[nH]c(N)nc3C[C@H](CNC(=O)c3cc(Br)c[nH]3)[C@H]2CNC(=O)c2cc(Br)c(Br)[nH]2)c[nH]1 [NAGELAMIDE F] | 4.17 (≈ 5.96 µM) | 16.7 (≈ 23.9 µM) | 33.3 (≈ 47.6 µM) | – |
| Nc1nc([C@H](CCNC(=O)c2cc(Br)c(Br)[nH]2)c2[nH]c(N)nc2/C=C/CNC(=O)c2cc(Br)c(Br)[nH]2)c[nH]1 [NAGELAMIDE A] | 2.08 (≈ 2.67 µM) | 16.7 (≈ 21.5 µM) | 33.3 (≈ 42.8 µM) | 48 |
| Cl.Cl.Nc1ncc([C@H]2[C@H](CNC(=O)c3cc(Br)c[nH]3)[C@@H](CNC(=O)c3cc(Br)c[nH]3)[C@@H]2c2cnc(N)[nH]2)[nH]1 [SCEPTRIN HYDROCHLORIDE] | 4.07 | 8.33 | 33.3 | 50 |
| Nc1nc([C@H]2c3[nH]c(N)nc3C[C@H](CNC(=O)c3cc(Br)c(Br)[nH]3)[C@H]2CNC(=O)c2cc(Br)c(Br)[nH]2)c[nH]1 [NAGELAMIDE G] | 2.08 (≈ 2.67 µM) | 16.7 (≈ 21.5 µM) | 33.3 (≈ 42.8 µM) | 13 |

The remaining molecules from weak to strong by MIC [1], led by results:

| MIC [1] [µg/mL] | MIC [2] [µg/mL] | MIC [3] [µg/mL] | IC50 [4] [µM] | Compound |
| --- | --- | --- | --- | --- |
| 4.17 | 8.33 | 33.3 | > 50 | Nc1nc([C@@H]2c3[nH]c(N)nc3C[C@H](CNC(=O)c3cc(Br)c[nH]3)[C@H]2CNC(=O)c2cc(Br)c[nH]2)c[nH]1.O=C(O)C(F)(F)F.O=C(O)C(F)(F)F [AGELIFERIN] |
| 4.17 (≈ 6.72 µM) | 16.7 (≈ 26.9 µM) | 33.3 (≈ 53.7 µM) | – | Nc1nc([C@H]2c3[nH]c(N)nc3C[C@H](CNC(=O)c3cc(Br)c[nH]3)[C@H]2CNC(=O)c2cc(Br)c[nH]2)c[nH]1 [NAGELAMIDE E] |
| 4.17 (≈ 5.37 µM) | 33.3 (≈ 42.9 µM) | 33.3 (≈ 42.9 µM) | > 50 | Nc1nc(/C(=C/CNC(=O)c2cc(Br)c(Br)[nH]2)c2[nH]c(N)nc2/C=C/CNC(=O)c2cc(Br)c(Br)[nH]2)c[nH]1 [NAGELAMIDE C] |
| 2.08 (≈ 2.97 µM) | 2.08 (≈ 2.97 µM) | 16.7 (≈ 23.9 µM) | > 50 | Nc1nc([C@@H]2c3[nH]c(N)nc3C[C@H](CNC(=O)c3cc(Br)c[nH]3)[C@H]2CNC(=O)c2cc(Br)c(Br)[nH]2)c[nH]1 [BROMOAGELIFERIN] |
